Assay results from ChEMBL document CHEMBL4513216, “Probing the Open Global Health Chemical Diversity Library for Multistage-Active Starting Points for Next-Generation Antimalarials” (ACS Infect Dis, 2020).

assay: Toxicity liver stage against HepG2, at 10uM; assay type: cell-based; design: test concentration 10 uM, cell line HepG2-A16-CD81EGFP; settings: human, HepG2-A16-CD81EGFP cells; read-out: INHIBITION
Summary of the method: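 Uninfected HepG2-A16-CD81EGFP cells, 3 × 10^3 per well, 1536-well, plated on prespotted compound at 10 μM final, parasite-free screening media added to match infected plates; puromycin 10 μM positive, DMSO 0.5% negative; run in parallel with 48 h PbLuc assay at 37 °C, 5% CO2; viability by CellTiter-Glo luminescence, normalized to controls.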

| Compound | cytotoxicity at 10 µM |
| --- | --- |
| Cn1cnnc1C1CCCN(C(=O)c2cc3ccccc3[nH]2)C1 (stereo unspecified) | -7.88% |
| O=C1CCCN1c1cccc(CNCc2nc(-c3ccco3)no2)c1 | 0.379% |
| Cc1ccc(NC2CCN(C(=O)Cc3cccc(F)c3)CC2)nn1 | -5.23% |
| COc1cc2c(cc1CCC(=O)O)CCC2 | 1.11% |
| O=C(c1cn(-c2ccccc2Cl)nn1)N1CCN(CCO)CC1 | -2.88% |
| CC(C)c1nnc2n1CCN(C(=O)c1cnc(C3CC3)s1)C2 | 4.87% |
| NC(=O)NCC(=O)N1C[C@@H]2CC[C@H]1CN(Cc1cscn1)C2 | 8.86% |
| CC(C)c1cc(CN2CCNCC2)no1 | -10.9% |
| Cc1nn(CC(=O)N2CCN(Cc3cn(C)nc3C)CC2)cc1Br | -6.28% |
| CSC(C)C(=O)NCc1ccnc(N2CCN(C)CC2)c1 (stereo unspecified) | -15.3% |
| CCC(=O)N1CCC(c2ncncc2C)CC1 | -11.5% |
| COCC1CN(C(=O)Nc2cc(Br)ccc2F)CCO1 (stereo unspecified) | -0.749% |
| O=S(=O)(NCCC(O)c1cccs1)c1ccccc1Cl (stereo unspecified) | 1.87% |
| CN(C)S(=O)(=O)N1CC[C@]2(O)CCN(c3ncccn3)C[C@@H]2C1 | 5.74% |
| CC(C)Nc1cccc(CC2CCN(S(C)(=O)=O)CC2)n1 | -22.3% |
| OC(CNCCn1cccn1)c1ccc2c(c1)OCCO2 (stereo unspecified) | -0.361% |
| Cc1nccnc1N1C[C@H]2CN(C3CCOCC3)C[C@@]2(C(=O)O)C1 | -6.93% |
| O=C(c1ccc2[nH]nnc2c1)N1CCCC(n2cccn2)C1 (stereo unspecified) | -1.56% |
| O=C1CCOCCN1Cc1ccc(Cl)c(Cl)c1 | 3.3% |
| CCc1ccc2nc(NCC(O)CO)cc(C)c2c1 (stereo unspecified) | -15.4% |
| Cc1nc(C)c(CCNC(=O)NC2CC(=O)N(C(C)(C)C)C2)s1 (stereo unspecified) | -1.08% |
| O=C(C[C@@H]1COC[C@H]2CN(Cc3cccnc3)C[C@@H]12)N1CCCC1 | -128% |
| CN(C)CCOCc1nnc2n1CCN(CC1CC1)CC2 | -4.87% |

| Compound | cytotoxicity at 10 µM |
| --- | --- |
| CCOCC(=O)N1C[C@@H]2COC[C@H](c3nc(C)no3)[C@@H]2C1 | -11.1% |
| CNS(=O)(=O)CC(=O)NC(C)Cc1ccc(-c2ccccc2)cc1 (stereo unspecified) | 7.69% |
| O=C(Cn1ccc(=O)[nH]c1=O)NCc1cccnc1OCC(F)(F)F | -5.88% |
| CCCS(=O)(=O)N1CCN(C(C)(C)CO)CC1 | -0.45% |
| CS(=O)(=O)NCCC1CCCCN1C(=O)NCCc1ccccc1 (stereo unspecified) | -6% |
| Cc1noc(C)c1C(=O)N1CCCC1c1c(C)nn(C)c1Cl (stereo unspecified) | -12.6% |
| COCCC(=O)N1CCC2(CCN(Cc3ccc(OC)c(F)c3)C2)C1 (stereo unspecified) | 9.75% |
| CC(C)N1[C@H](Cn2cncn2)C[C@@H]2CN(Cc3nccn3C)CC[C@@H]21 | -106% |
| CNc1cccc(C2CCCN(C(C)=O)C2)n1 (stereo unspecified) | -0.962% |
| COC[C@H]1CC[C@@H]2[C@@H](CCN2Cc2ccccn2)O1 | -72.6% |
| O=S(=O)(c1cc(F)ccc1F)N1CCCC1c1ccncc1 (stereo unspecified) | 14.3% |
| O=C1CCCN1CCCNCc1cc(O)c2cccc(Cl)c2n1 | 4.05% |
| O=C(Nc1cccc(C(F)(F)F)c1)C1CC(=O)N(Cc2ccccn2)C1 (stereo unspecified) | -0.505% |
| Cc1nc(C)n(C2CCCN(C(=O)c3c[nH]c(C(C)C)n3)C2)n1 (stereo unspecified) | -19.9% |
| CCCn1ccnc1-c1cccc(NC2CCOC2)c1 (stereo unspecified) | -3.1% |
| CCc1nc(CC2CN(c3ncnc4nc(C)cc(C)c34)CCO2)no1 (stereo unspecified) | -5.79% |
| CN1CC(C(=O)NCc2ccc(OCc3cccnc3)cc2)CC1=O (stereo unspecified) | 17.7% |
| Cc1nccc(C(=O)N2CCCC2c2noc(C(C)C)n2)n1 (stereo unspecified) | -16.4% |
| O=C(CCN1CCCC1c1cccc2c1OCCO2)N1CCCCC1 (stereo unspecified) | 2.43% |
| Cc1csc(CN2CC[C@@](O)(C3CCOCC3)[C@H](C)C2)n1 | 4.48% |
| CN1C(=O)C2(CC(=O)Nc3[nH]ncc32)c2ccc(F)cc21 (stereo unspecified) | -1.52% |
| CCOC1COC2(CCN(Cc3cccc(C#N)c3)CC2)C1 (stereo unspecified) | -2.66% |
| CCOc1ccc(CNC(=O)c2cnc(OC)nc2)cc1 | -0.121% |

| Compound | cytotoxicity at 10 µM |
| --- | --- |
| NC(=O)NC(=O)CCN1CCCC1c1cccc2c1OCCO2 (stereo unspecified) | -5.35% |
| Cc1ccccc1N1CCCN(C(=O)CCc2nncn2C)CC1 | 3.82% |
| COc1ncccc1CN1C[C@@H]2COC[C@]2(COCC(=O)N(C)C)C1 | 7.81% |
| CCn1cc(CN2CCN(CC(O)c3cc(C)ccc3C)CC2)c(C)n1 (stereo unspecified) | 3.41% |
| Cc1noc([C@@]23CCO[C@@H]2CCN(Cc2scnc2C)C3)n1 | -111% |
| CCC(C)NC(=O)Nc1cccc(OC)c1 (stereo unspecified) | 0.554% |
| O=C(NCC1CCS(=O)(=O)C1)N(Cc1ccncc1)C1CC1 (stereo unspecified) | -138% |
| CCn1cc(CN2CCN(CC(O)c3ccc(C)cc3C)CC2)c(C)n1 (stereo unspecified) | -0.664% |
| CCNC(=O)[C@@H]1C[C@@H](N)CN1C(=O)c1cc2ccccc2[nH]1 | -9.6% |
| Cc1cc(CN2CC[C@H]3C[C@H](c4nc(C5CC5)cs4)O[C@@H]3C2)no1 | -97.6% |
| CS(=O)(=O)c1ccc(C(=O)NCc2nc3cc(F)ccc3[nH]2)cc1 | -3.34% |
| CC1c2ncc(COCC3CCOCC3)n2CCN1Cc1cccnc1 (stereo unspecified) | 5.95% |
| Cc1cc(NC(=O)CNC(C)(C)c2ccc3c(c2)OCO3)on1 | 7.51% |
| Cc1ccc(CCCC(=O)N2CCC(CS(N)(=O)=O)CC2)s1 | 15.6% |
| O=C(NCCO)NC(c1ccccc1)c1ccc2c(c1)CCCO2 (stereo unspecified) | 2.73% |
| CCCS(=O)(=O)NCc1cccnc1Oc1ccc(C)nc1 | -1.15% |
| Cc1nn(C)c(C)c1C1CCCN1CC(=O)NCc1ccccn1 (stereo unspecified) | 0.702% |
| COc1cccc(CN(C(=O)Nc2nncs2)C2CCC(O)CC2)c1 (stereo unspecified) | -0.67% |
| c1ccc2c(c1)CC(N1CCCC(NCc3cccc4nonc34)C1)C2 (stereo unspecified) | -1.98% |
| Cc1noc([C@@H]2C[C@H]3OCC[C@H]3N(Cc3sccc3C)C2)n1 | -69.1% |
| Cc1noc([C@@H]2C[C@H]3OCC[C@H]3N(CC3CCCC3)C2)n1 | -77.5% |
| c1ccc(Cn2cncn2)c(CNCC2CNc3ccnn3C2)c1 (stereo unspecified) | -3.61% |
| Cn1cnc(S(=O)(=O)N2CCCC2)c1Cl | 15.1% |

| Compound | cytotoxicity at 10 µM |
| --- | --- |
| COc1ccc(-n2cccn2)c(CN2CCC3(CCCN(C)C3=O)C2)c1 (stereo unspecified) | 10.2% |
| CN1CCOC(CNCCc2ccccn2)C1 (stereo unspecified) | -4.77% |
| Cc1nnc([C@H]2C[C@@H]3CCN(Cc4cc(C)on4)C[C@H]3O2)[nH]1 | -5.03% |
| CC(NCc1cccnc1)c1cc2c(cc1Br)OCCO2 (stereo unspecified) | 2.46% |
| O=C([C@H]1CC[C@@H]2[C@@H](CCN2c2ncccn2)O1)N1CCCCO1 | 6.46% |
| COc1ccc(N2CCN(CC[C@H](O)c3ccccc3)CC2=O)cc1 | 2.41% |
| CCc1cc(NCc2cc3n(n2)CCCN(S(C)(=O)=O)C3)nc(C)n1 | -1.52% |
| COc1ncccc1CNC(=O)c1cnccn1 | -8.77% |
| COc1cc(OC)c(-c2nc3c([nH]2)c(C2CC2)nn3C)cc1OC | -5.02% |
| O=C(CN1CCCC1Cn1cccn1)NCCC1=CCCCC1 (stereo unspecified) | -2.78% |
| Cc1cnn(CC2CCN(CC(O)c3ccccc3)CC2)c1 (stereo unspecified) | -8.46% |
| COc1cc(Cl)ccc1C(=O)NCc1nncn1C | -4.35% |
| CC(Cn1cccn1)NC(=O)Nc1ccccn1 (stereo unspecified) | 1.32% |
| CCc1ccccc1C(=O)NS(=O)(=O)CCCC#N | -5.83% |
| CCn1cc(S(=O)(=O)N2CCCSc3ccccc32)cn1 | 9.25% |
| CCCc1nc(C)cc(N2CCC3(CCC(=O)N(C4CC4)C3)CC2)n1 | -5.31% |
| COc1ccc(CNC(=O)c2ccc(Br)cn2)cc1 | -18% |
| O=C(NCCO)Nc1c(F)cc(F)cc1-c1ccccc1 | -1.99% |
| CNS(=O)(=O)Cc1cccc(CNc2ccc(C#N)cn2)c1 | -11.2% |
| CN(C)c1ccc(CCNC(=O)C2CCC(=O)N(C3CCCC3)C2)cc1 (stereo unspecified) | 20.8% |
| COC(=O)N1CCC(Oc2ccc(C(=O)NCCN(C)C)cc2Cl)CC1 | -6.34% |
| COc1ncccc1-c1nc(-c2ccccn2)nn1C1CCN(C)CC1 | -4.52% |
| COc1ncccc1NC(=O)N1CCOCC1C (stereo unspecified) | -4.86% |

| Compound | cytotoxicity at 10 µM |
| --- | --- |
| Cc1ccccc1OCC(=O)N1CC[C@]2(C[C@@H](OCC3CC3)CO2)C1 | 3.1% |
| CC(C)(C)CNC[C@H]1Cn2ccnc2CO1 | -6.17% |
| Cn1ncc2c(N3CCN(CCO)CC3)nc(C3CCCC3)nc21 | -4.07% |
| C=Cn1ncc(CN2C[C@@H]3C[C@@H](O)CN3C[C@H]2Cc2ccccc2)c1C | 4.08% |
| O=C(Cn1cc(I)cn1)NCC1CCC1 | 14.5% |
| CN(Cc1nc(-c2cccnc2)no1)C(=O)c1cccn1C | -2.85% |
| O=S1(=O)c2cccnc2OC(COc2ccccc2)CN1CC1CC1 (stereo unspecified) | -3.24% |
| CCOc1ccccc1OC1CCN(C(=O)c2nc(=O)[nH][nH]2)CC1 | -9.75% |
| Cc1nc(C2CN(Cc3scnc3C)CCO2)cc(N(C)C)n1 (stereo unspecified) | -12.3% |
| CCCN(CCN(C)C)C(=O)Cc1cn2ccsc2n1 | 0.27% |
| CC(C)N[C@@H]1CO[C@H](CNC(=O)c2ccccc2)[C@H]1O | -5.73% |
| COc1ccc(C)cc1CN1CCOC(Cn2nc(C)nc2C)C1 (stereo unspecified) | -2.47% |
| O=C(CNC(=O)N(Cc1ccoc1)C1CCCCC1)N1CCCC1 | -1.3% |
| c1ccc(-c2cc(CN3CCCCCC3c3ccco3)on2)nc1 (stereo unspecified) | -6.19% |
| Cc1nc(C2CCCN2C(=O)CCc2ccccc2)ncc1C(N)=O (stereo unspecified) | -19.5% |
| COC[C@@H]1CCCN1C(=O)c1cc(-c2cccc(OC)c2)n[nH]1 | 6.6% |
| CSc1ncccc1C(=O)NCc1ccc(CS(=O)(=O)NC(C)C)cc1 | 4.4% |
| COc1cc(CNc2ccc(Cl)cc2)ccc1OCC(=O)O | 3.63% |
| Cc1cc(NC2CCCN(Cc3ccc(F)cc3)C2)n2nc(C)cc2n1 (stereo unspecified) | 0.0152% |
